Reference: paper PMC2897717 (Journal of cerebral blood flow and metabolism : official …, 2009)

Assays:
[1] = tested on: dopamine D2/D3 receptors; assay: Multiple-injection; assay type: in vivo, rhesus monkey (Macaca mulatta)
[2] = Multiple-injection; assay type: in vivo, rhesus monkey (Macaca mulatta)
Outline: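 Three labeled/unlabeled radioligand injections were given i.v. in 0.9% NaCl within a session under 3 hours, with no decay correction. The model used K1, k2, fNDkon, koff and Bmax shared across injections, with molar arterial parent plasma as input and a blood-volume term. Levenberg–Marquardt fitting was run per ROI and across regions. Cerebellum was fitted as 1CM [K1,k2] or 2CM [K1,k2,Bmax] with fNDkon and koff fixed from other regions.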

[3] = baboon, MI experiments; ref Delforge et al, 1999; cited from earlier work
[4] = averaged across all brain regions

Compound	Estimated maximum receptor occupancy, injection 1 ([1]; experiment M1a, m1 2.0 nmol) [%]	Estimated maximum receptor occupancy, injection 2 ([1]; experiment M1a, m2 13.1 nmol) [%]	Estimated maximum receptor occupancy, injection 3 ([1]; experiment M1a, m3 100 nmol) [%]	Estimated maximum receptor occupancy, injection 1 ([1]; experiment M2a, m1 0.7 nmol) [%]	Estimated maximum receptor occupancy, injection 2 ([1]; experiment M2a, m2 10.6 nmol) [%]	K1, mean [2, 4] [mL/cm^3/min]	k2, tissue-to-plasma efflux constant, mean [2, 4] [min⁻¹]	ND distribution volume (VND = K1/k2) ([2]; from mean K1 and k2) [mL/cm^3]	VND [3] [mL/cm^3]
C=CCN1CCC[C@H]1CNC(=O)c1cc(CCCF)cc(OC)c1OC [^18F-fallypride, (S)-N-[(1-allyl-2-pyrrolidinyl)methyl]-5 (3-[18F]fluoropropyl) 2,3-dimethoxybenzamide]	13	64	98	12	77	0.48 ± 0.15	0.54 ± 0.10	0.9	–
CCN1CCCC1CNC(=O)c1cc([76Br])cc(OC)c1OC (stereo not drawn) [^76Br-FLB457]	–	–	–	–	–	–	–	–	0.35
